From ChEMBL document CHEMBL1129960, “Design, synthesis, and antiviral evaluation of 2-substituted 4,5-dichloro- and 4,6-dichloro-1-beta-D-ribofuranosylbenzimidazoles as potential agents for human cytomegalovirus infections” (J Med Chem, 1997)

Tests used:
Human betaherpesvirus 5 [1] = assay: Concentration required for 50% inhibition of HCMV replication was measured using a Plaque reduction assay; format: functional, organism-based
Summary of the method: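 HCMV Towne (P0) plaque reduction in HFF cells, ~100 pfu/cm². After adsorption, compound in growth medium at 4–8 concentrations in duplicate wells; 7–10 days at 37 °C. Crystal violet stain, microscopic plaque count. Percent plaque reduction vs no-drug wells; IC50 by linear regression vs log concentration.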

HFF = assay: Visual cytotoxicity was scored on HFF cells at time of HCMV plaque enumeration; format: functional, cell-based; settings: Homo sapiens
Summary of the method: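 Uninfected stationary HFF cells from the HCMV plaque assay plates, inspected microscopically for cytotoxicity at the time plaques were counted (7–10 days, 37 °C).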

Human alphaherpesvirus 1 = assay: Antiviral activity was measured by plaque assay against HSV-1 virus by ELISA method; format: functional, organism-based
Summary of the method: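 HSV-1 (KOS) in BSC-1 cells, 10 000 cells/well seeded in MEM(E) + 10% calf serum, overnight at 37 °C; drug in quadruplicate plus 100 pfu/well virus; 3 days at 37 °C. ELISA read-out with HRP-rabbit anti-HSV-1 and TMB, absorbance at 450/570 nm. Percent reduction vs virus-only wells; IC50 by linear regression on log concentration.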

KB = assay: Inhibition of KB cell growth was determined; format: functional, cell-based; settings: Homo sapiens
Summary of the method: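 KB cells seeded at 3000–5000/well and incubated overnight; compound at 6–8 concentrations in quadruplicate; 48 h at 37 °C in CO2, about two population doublings. Ethanol fixation, 0.1% crystal violet stain, acidified ethanol elution, read at 570 nm. IC50 by linear regression vs log concentration.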

Human betaherpesvirus 5 [2] = assay: Concentration required for 90% inhibition of HCMV replication was measured using a yield reduction assay; format: functional
Summary of the method: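 HCMV yield reduction in HFF cells infected at moi 0.5–1 pfu/cell. Compound in duplicate as 1:3 serial dilutions from 100 to 0.05 μM; 7 days at 37 °C. One freeze-thaw, then progeny titered by plaque count on secondary HFF plates (1:3 dilutions). IC90 from regression of percent inhibition vs log concentration.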

Row | SMILES | IC50 (Human betaherpesvirus 5 [1]) [µM] | IC50 (HFF) [µM] | IC50 (Human alphaherpesvirus 1) [µM] | IC50 (KB) [µM] | IC90 (Human betaherpesvirus 5 [2]) [µM]
1 | Clc1cc(Cl)c2[nH]c(Cl)nc2c1 | 5.1 | 32 | > 100 | > 100 | 
2 | Clc1nc2c(Cl)c(Cl)ccc2[nH]1 | 8 | 32 | > 100 | 80 | 
3 | OC[C@H]1O[C@H](n2c(Br)nc3cc(Cl)c(Cl)cc32)[C@@H](O)[C@H]1O |  |  |  | > 100 | 0.2
4 | Nc1nc2c(Cl)cc(Cl)cc2[nH]1 | > 100 | 100 | > 100 |  | 
5 | OC[C@H]1O[C@@H](n2c(Cl)nc3cc(Cl)c(Cl)cc32)[C@H](O)[C@@H]1O |  |  |  |  | 1.4
6 | CSc1nc2c(Cl)cc(Cl)cc2n1C1O[C@H](CO)[C@@H](O)[C@H]1O (stereo partly drawn) | 110 | 150 | > 300 | 270 | 
7 | [N-]=[N+]=Nc1nc2c(Cl)cc(Cl)cc2n1C1O[C@H](CO)[C@@H](O)[C@H]1O (stereo partly drawn) | 110 | > 100 |  |  | 41
8 | OC[C@H]1OC(n2c(Br)nc3c(Cl)c(Cl)ccc32)[C@H](O)[C@@H]1O (stereo partly drawn) | 2.4 | 161 | > 100 | > 100 | 1
9 | Nc1nc2c(Cl)cc(Cl)cc2n1C1O[C@H](CO)[C@@H](O)[C@H]1O (stereo partly drawn) | > 100 | > 100 | > 300 | > 300 | > 100
10 | OC[C@H]1OC(n2c(Cl)nc3c(Cl)cc(Cl)cc32)[C@H](O)[C@@H]1O (stereo partly drawn) | 10 | 77 | > 300 | 230 | 4.5
11 | OC[C@H]1OC(n2c(S)nc3c(Cl)cc(Cl)cc32)[C@H](O)[C@@H]1O (stereo partly drawn) | > 100 | > 100 | > 300 | > 300 | 
12 | OC[C@H]1OC(n2c(Cl)nc3c(Cl)c(Cl)ccc32)[C@H](O)[C@@H]1O (stereo partly drawn) | 16 | > 100 | > 100 | > 100 | 6
13 | OC[C@H]1OC(n2c(SCc3ccccc3)nc3c(Cl)cc(Cl)cc32)[C@H](O)[C@@H]1O (stereo partly drawn) | 41 | 32 | 140 | 122 | 
14 | OC[C@H]1OC(n2c(Br)nc3c(Cl)cc(Cl)cc32)[C@H](O)[C@@H]1O (stereo partly drawn) | 1.6 | 127 | > 300 | 150 | 2.1
15 | O=C(O)P(=O)(O)O [FOSCARNET] |  | > 100 |  |  | 
16 | Nc1nc2c(ncn2COC(CO)CO)c(=O)[nH]1 [GANCICLOVIR] |  | > 100 |  | > 100 | 1.6
